{"data": "Measured values of several laboratories", "RPS6KA1": "Ribosomal protein S6 kinase alpha-1 (RPS6KA1, Homo sapiens, UniProt Q15418)", "RPS6KA1 C-terminal kinase domain": "Ribosomal protein S6 kinase alpha-1, C-terminal kinase domain (RPS6KA1, Homo sapiens, UniProt Q15418)", "RPS6KA1 N-terminal kinase domain": "Ribosomal protein S6 kinase alpha-1, N-terminal kinase domain (RPS6KA1, Homo sapiens, UniProt Q15418)", "note": "Protocols differ between the studies behind these lines."}
{"Compound": "COc1cc2c(N3CCN(C(=O)Nc4ccc(OC(C)C)cc4)CC3)ncnc2cc1OCCCN1CCCCC1", "target": "RPS6KA1", "assay": "cell-free assay", "conditions": "0.5 µM", "endpoint": "remaining signal", "value": "94.8%"}
{"Compound": "CCCCNc1ncc2c(-c3ccc(F)cc3)nn(C[C@H]3CC[C@H](N)CC3)c2n1", "target": "RPS6KA1 C-terminal kinase domain", "assay": "target engagement in cells, inhibitor, chemoproteomics", "conditions": "20 mM", "endpoint": "inhibition", "value": "63.4%"}
{"Compound": "C[C@H]1CCN(c2nccc(-c3cnn4ncccc34)n2)C1", "target": "RPS6KA1 C-terminal kinase domain", "assay": "binding, competition with immobilised ligand", "conditions": "1 µM", "endpoint": "remaining binding", "value": "30%"}
{"Compound": "CC(C)(C)c1nc(-c2cccc(NS(=O)(=O)c3c(F)cccc3F)c2F)c(-c2ccnc(N)n2)s1", "target": "RPS6KA1", "assay": "enzyme activity, inhibitor, radiometric", "conditions": "1 µM", "endpoint": "remaining activity", "value": "90%"}
{"Compound": "N[C@@H]1CCN(c2nccc(-c3cnn4ncccc34)n2)C1", "target": "RPS6KA1 C-terminal kinase domain", "assay": "binding, competition with immobilised ligand", "conditions": "1 µM", "endpoint": "remaining binding", "value": "100%"}
{"Compound": "O=C(Nc1cnn(-c2csc(C(=O)NC3COC3)c2)c1)Nc1ccccc1Cl", "target": "RPS6KA1", "assay": "enzyme activity, inhibitor", "conditions": "5 µM", "endpoint": "remaining activity", "value": "92.4%"}
{"Compound": "CC(C)(O)[C@H]1CC[C@H](Nc2ccc3ncc(-c4cccc(C(F)(F)F)c4)n3n2)CC1", "target": "RPS6KA1", "assay": "enzyme activity, inhibitor", "conditions": "1 µM", "endpoint": "remaining activity", "value": "72%"}
{"Compound": "CCC(=O)N[C@@H]1CC[C@H](C(=O)N(C)c2ccc(-c3nc4ccccc4o3)cc2)C1", "target": "RPS6KA1 N-terminal kinase domain", "assay": "cell-free assay, competition with immobilised ligand", "conditions": "1 µM", "endpoint": "remaining binding", "value": "100%"}
{"Compound": "COc1cc(Cl)c(C(=O)N[C@@H](CN[C@H]2CC[C@@H](N)CC2)Cc2ccc(C#N)cc2)cc1-c1ccc(CN[C@H](C)c2ccc(C)cc2)o1", "target": "RPS6KA1", "assay": "enzyme activity, inhibitor", "conditions": "1 µM", "endpoint": "remaining activity", "value": "85%"}
{"Compound": "CNc1cc(Oc2cc(C(=O)Nc3cc(N4CCN(C)CC4)cc(C(F)(F)F)c3)ccc2C)ncn1", "target": "RPS6KA1 C-terminal kinase domain", "assay": "target engagement in cells, inhibitor, chemoproteomics", "test system": "Huh-7", "conditions": "1 µM", "endpoint": "inhibition", "value": "-27.6%"}
{"Compound": "Cc1cc(NC(=O)c2cccc3cc(-c4cccc5[nH]nc(N)c45)ccc23)ccc1F", "target": "RPS6KA1", "assay": "enzyme activity, inhibitor", "conditions": "0.1 µM", "endpoint": "activity vs control", "value": "115%"}
{"Compound": "CNCc1ccccc1-c1csc([C@H](C)Nc2nc(C)nc3cc(OC)c(OC)cc23)c1", "target": "RPS6KA1 C-terminal kinase domain", "assay": "cell-free assay, competition with immobilised ligand", "conditions": "1 µM", "endpoint": "remaining binding", "value": "100%"}
{"Compound": "CC(C)c1ccc(NC(=O)c2cccs2)c(-c2nc3ccccc3[nH]c2=O)c1", "target": "RPS6KA1", "assay": "enzyme activity, inhibitor", "conditions": "1 µM", "endpoint": "activity vs control", "value": "96%"}
{"Compound": "CCCOc1ccc(OC)c(F)c1C(=O)c1ccc(C(=O)N[C@@H]2CNC[C@H]2NC(=O)c2ccc3[nH]ncc3c2)cc1", "target": "RPS6KA1", "assay": "enzyme activity, inhibitor", "conditions": "10 µM", "endpoint": "remaining activity", "value": "29%"}
{"Compound": "CCOc1cc(-c2nncn2C)ccc1Nc1ncc2cc(C)nc(NCC(C)(C)C)c2n1", "target": "RPS6KA1", "assay": "enzyme activity, inhibitor, FRET", "conditions": "1 µM", "endpoint": "inhibition", "value": "< 15%"}
{"Compound": "COc1ccc2c(c1)O[C@@H](c1ccc(OC)c(OC)c1)C[C@H]2NC(=O)C1(c2ccc3c(c2)OC(F)(F)O3)CC1", "target": "RPS6KA1 C-terminal kinase domain", "assay": "cell-free assay, competition with immobilised ligand", "conditions": "1 µM", "endpoint": "remaining binding", "value": "85%"}
{"Compound": "c1cnn2ncc(-c3ccnc(N4CCC45COC5)n3)c2c1", "target": "RPS6KA1 N-terminal kinase domain", "assay": "binding, competition with immobilised ligand", "conditions": "1 µM", "endpoint": "remaining binding", "value": "90%"}
{"Compound": "Nc1cnc(N2CCc3cc(S(=O)(=O)Nc4c(F)cc(Cl)cc4F)cc(N4CCCC4=O)c32)nc1", "target": "RPS6KA1 N-terminal kinase domain", "assay": "cell-free assay, competition with immobilised ligand", "conditions": "1 µM", "endpoint": "remaining binding", "value": "93%"}
{"Compound": "COc1cc2ncnc(Nc3ccc(Oc4ccccc4)c(C)c3C)c2cc1OC", "target": "RPS6KA1", "assay": "enzyme activity, inhibitor", "conditions": "1 µM", "endpoint": "inhibition", "value": "-2%"}
{"Compound": "CCCCN(CCCC)C(=O)CN1C[C@H](c2cc(OC)c3c(c2)OCO3)[C@@H](C(=O)O)[C@@H]1CC(C)(C)CCC", "target": "RPS6KA1 N-terminal kinase domain", "assay": "cell-free assay, competition with immobilised ligand", "conditions": "1 µM", "endpoint": "remaining binding", "value": "97.7%"}
{"Compound": "Nc1nc(NC2CCCCC2)sc1C(=O)c1ccccc1", "target": "RPS6KA1", "assay": "enzyme activity, inhibitor", "conditions": "10 µM", "endpoint": "remaining activity", "value": "67%"}
{"Compound": "CN(c1ncccc1CNc1nc(Nc2ccc3c(c2)CC(=O)N3)ncc1C(F)(F)F)S(C)(=O)=O", "target": "RPS6KA1", "assay": "enzyme activity, inhibitor", "conditions": "1 µM", "endpoint": "inhibition", "value": "84.8%"}
{"Compound": "N#CCCc1ccc2c(c1)-c1[nH]c3ccc([N+](=O)[O-])cc3c1CC(=O)N2", "target": "RPS6KA1", "assay": "cell-free assay", "conditions": "0.5 µM", "endpoint": "remaining signal", "value": "59.9%"}
{"Compound": "Cn1cncc1C1=CN(c2ncnc3[nH]cnc23)CCS1", "target": "RPS6KA1", "assay": "enzyme activity, inhibitor, radiometric", "conditions": "2 µM", "endpoint": "inhibition", "value": "82%"}
{"Compound": "O=C1NC(c2ccccn2)Sc2ccccc21 (centres unmarked)", "target": "RPS6KA1 C-terminal kinase domain", "assay": "cell-free assay, competition with immobilised ligand", "conditions": "1 µM", "endpoint": "remaining binding", "value": "100%"}
{"Compound": "CCN(CC)CCNC(=O)c1c(C)[nH]c(/C=C2\\C(=O)Nc3ccc(F)cc32)c1C", "target": "RPS6KA1", "assay": "cell-free assay", "conditions": "0.5 µM", "endpoint": "remaining signal", "value": "28%"}
{"Compound": "CC1CCCN1c1nccc(-c2cnn3ncccc23)n1 (centres unmarked)", "target": "RPS6KA1 C-terminal kinase domain", "assay": "binding, competition with immobilised ligand", "conditions": "1 µM", "endpoint": "remaining binding", "value": "77%"}
{"Compound": "O=C(Nc1cnn(-c2csc(C(=O)NC3COC3)c2)c1)Nc1c(F)cccc1Cl", "target": "RPS6KA1", "assay": "enzyme activity, inhibitor", "conditions": "5 µM", "endpoint": "remaining activity", "value": "96.3%"}
{"Compound": "CNC(=O)c1cc(Oc2ccc(NC(=O)Nc3ccc(Cl)c(C(F)(F)F)c3)cc2)ccn1", "target": "RPS6KA1", "assay": "enzyme activity, inhibitor", "conditions": "0.3 µM", "endpoint": "inhibition", "value": "5%"}
{"Compound": "Nc1nc(Nc2ccc(S(N)(=O)=O)cc2)nn1C(=O)c1c(F)cccc1F", "target": "RPS6KA1", "assay": "cell-free assay", "conditions": "0.5 µM", "endpoint": "remaining signal", "value": "42.1%"}
{"Compound": "CN(C)c1ncc(F)c(-c2cnn3ncccc23)n1", "target": "RPS6KA1 C-terminal kinase domain", "assay": "binding, competition with immobilised ligand", "conditions": "1 µM", "endpoint": "remaining binding", "value": "100%"}
{"Compound": "Cc1nccc(COC(=O)N2C[C@@H]3[C@@H](CNC(=O)c4ccc5[nH]nnc5c4)[C@@H]3C2)n1", "target": "RPS6KA1 C-terminal kinase domain", "assay": "cell-free assay, competition with immobilised ligand", "conditions": "1 µM", "endpoint": "remaining binding", "value": "96%"}
{"Compound": "CCCS(=O)(=O)Nc1ccc(F)c(C(=O)c2c[nH]c3ncc(-c4ccc(Cl)cc4)cc23)c1F", "target": "RPS6KA1", "assay": "enzyme activity, inhibitor", "conditions": "1 µM", "endpoint": "inhibition", "value": "< 10%"}
{"Compound": "COc1cccc2c(NCc3ccccc3)nc(-n3c(N)nc4ccccc43)nc12", "target": "RPS6KA1 C-terminal kinase domain", "assay": "target engagement in cells, inhibitor, chemoproteomics", "conditions": "20 mM", "endpoint": "inhibition", "value": "1%"}
{"Compound": "O=C1Nc2ccc(Cl)cc2C1=Cc1cc(Cl)c(O)c(Cl)c1", "target": "RPS6KA1", "assay": "cell-free assay", "conditions": "0.5 µM", "endpoint": "remaining signal", "value": "48.4%"}
{"Compound": "CC(=O)c1c(NS(C)(=O)=O)c2cc(-c3ccc(Cl)cc3)c(-c3ccc(Cl)cc3Cl)nc2n(C)c1=O", "target": "RPS6KA1 N-terminal kinase domain", "assay": "cell-free assay, competition with immobilised ligand", "conditions": "1 µM", "endpoint": "remaining binding", "value": "93%"}
{"Compound": "Nc1ncnc2occ(-c3ccc(NC(=O)Nc4cc(C(F)(F)F)ccc4F)cc3)c12", "target": "RPS6KA1 C-terminal kinase domain", "assay": "cell-free assay, inhibitor", "conditions": "20 µM", "endpoint": "remaining signal", "value": "20%"}
{"Compound": "Cn1c(=O)n(-c2ccc(C(C)(C)C#N)cc2)c2c3cc(-c4cnc5ccccc5c4)ccc3ncc21", "target": "RPS6KA1", "assay": "enzyme activity, inhibitor", "conditions": "10 µM", "endpoint": "remaining activity", "value": "97%"}
{"Compound": "CC/C(=N\\NC(=O)C(C)Nc1ccccc1)c1ccc(O)c(C)c1O (centres unmarked)", "target": "RPS6KA1", "assay": "enzyme activity, inhibitor", "conditions": "0.1 µM", "endpoint": "inhibition", "value": "36.6%"}
{"Compound": "COc1cc2c(Nc3ccc(Br)cc3F)ncnc2cc1OCC1CCN(C)CC1", "target": "RPS6KA1", "assay": "cell-free assay", "conditions": "0.5 µM", "endpoint": "remaining signal", "value": "102%"}
{"Compound": "COc1cc(Nc2cnc(C#N)c(O[C@H](C)CN(C)C)n2)ncc1-c1cnn(C)c1", "target": "RPS6KA1", "assay": "enzyme activity, inhibitor, radiometric", "conditions": "1 µM", "endpoint": "remaining activity", "value": "4%"}
